Like-named read-outs stand apart in the source and are kept apart here.
Legend:
[1] = assay type: in vivo, human (Chinese male healthy subjects); conditions: mean ± SD, n = 23; for AUC0–t: t = 4 h (BDP), 120 h (BOH), 360 h (B17P); for Tmax / T½ (half-life of elimination): single i.m. injection
[2] = Stability of the analytes in human plasma at QC levels; assay type: in vitro ADME; conditions: for Short-term Dev. (%) / Short-term MCM ± SD: 6 h, r.t.; for Short-term Dev. (%) / Short-term MCM ± SD / Long-term Dev. (%) / Long-term MCM ± SD / Freeze–thaw Dev. (%) / Freeze–thaw MCM ± SD: human plasma; for Short-term Dev. (%) / Short-term MCM ± SD / Long-term Dev. (%) / Long-term MCM ± SD / The autosampler Dev. (24h, %) / The autosampler MCM ± SD (24h) / The autosampler Dev. (48h, %) / The autosampler MCM ± SD (48h) / Freeze–thaw Dev. (%) / Freeze–thaw MCM ± SD: n = 5; for Long-term Dev. (%) / Long-term MCM ± SD: 40 days; for Long-term Dev. (%) / Long-term MCM ± SD / Freeze–thaw Dev. (%) / Freeze–thaw MCM ± SD: −40 °C; for The autosampler Dev. (24h, %) / The autosampler MCM ± SD (24h) / The autosampler Dev. (48h, %) / The autosampler MCM ± SD (48h): autosampler r.t.; for Freeze–thaw Dev. (%) / Freeze–thaw MCM ± SD: four cycles
Summary of the method: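 QC plasma made by spiking working solution into drug-free human plasma (1:9); the phosphate ester is pre-stabilised with 2M sodium cacodylate and 50% KF. Freeze-thaw: frozen at −40 °C for 24 h, thawed at 25 °C. Short-term: 6 h at room temperature. Long-term: −40 °C for 40 days. Quantified by UPLC-MS/MS against 1/x-weighted analyte/IS peak-area-ratio calibration curves.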

[3] = reported; cited from earlier work

Short-term Dev. (%) ([2]; high QC)	Short-term MCM ± SD ([2]; high QC)	Long-term Dev. (%) ([2]; high QC)	Long-term MCM ± SD ([2]; high QC)	The autosampler Dev. (24h, %) ([2]; high QC) [%]	The autosampler MCM ± SD (24h) ([2]; high QC)	The autosampler Dev. (48h, %) ([2]; high QC) [%]	The autosampler MCM ± SD (48h) ([2]; high QC)	Freeze–thaw Dev. (%) ([2]; high QC)	Freeze–thaw MCM ± SD ([2]; high QC)	Short-term Dev. (%) ([2]; low QC)	Short-term MCM ± SD ([2]; low QC)	Long-term Dev. (%) ([2]; low QC)	Long-term MCM ± SD ([2]; low QC)	The autosampler Dev. (24h, %) ([2]; low QC) [%]	The autosampler MCM ± SD (24h) ([2]; low QC)	The autosampler Dev. (48h, %) ([2]; low QC) [%]	The autosampler MCM ± SD (48h) ([2]; low QC)	Freeze–thaw Dev. (%) ([2]; low QC)	Freeze–thaw MCM ± SD ([2]; low QC)	Structure (SMILES)	further results
8.02	64.74 ± 5.074 × 10^−9 mol·dm^−3	−12.3	52.55 ± 2.816 × 10^−9 mol·dm^−3	−10.82	53.47 ± 2.906 × 10^−9 mol·dm^−3	6.68	63.95 ± 3.102 × 10^−9 mol·dm^−3	5.54	63.29 ± 2.673 × 10^−9 mol·dm^−3	9.63	0.610 ± 0.048 × 10^−9 mol·dm^−3	7.34	0.597 ± 0.064 × 10^−9 mol·dm^−3	5.04	0.584 ± 0.056 × 10^−9 mol·dm^−3	2.29	0.569 ± 0.087 × 10^−9 mol·dm^−3	3.67	0.577 ± 0.038 × 10^−9 mol·dm^−3	C[C@H]1C[C@H]2[C@@H]3CCC4=CC(=O)C=C[C@]4(C)[C@@]3(F)[C@@H](O)C[C@]2(C)[C@@]1(O)C(=O)CO [BOH, betamethasone]	AUC0–∞ ([1]; Reference formulation): 915.3 ± 206.5 × 10^−9 mol·dm^−3·h^−1; AUC0–∞ ([1]; Test formulation): 856.6 ± 269.4 × 10^−9 mol·dm^−3·h^−1; AUC0–t ([1]; Test formulation): 820.2 ± 249.4 × 10^−9 mol·dm^−3·h^−1; Short-term Dev. (%) ([2]; middle QC): 8.82%; Short-term MCM ± SD ([2]; middle QC): 10.87 ± 0.633 × 10^−9 mol·dm^−3; Long-term Dev. (%) ([2]; middle QC): 5.78%; Long-term MCM ± SD ([2]; middle QC): 10.57 ± 0.577 × 10^−9 mol·dm^−3; The autosampler MCM ± SD (24h) ([2]; middle QC): 10.20 ± 0.505 × 10^−9 mol·dm^−3; The autosampler Dev. (48h, %) ([2]; middle QC): 3.89%; The autosampler MCM ± SD (48h) ([2]; middle QC): 10.38 ± 0.513 × 10^−9 mol·dm^−3; Freeze–thaw Dev. (%) ([2]; middle QC): 4.88%; Freeze–thaw MCM ± SD ([2]; middle QC): 10.48 ± 0.645 × 10^−9 mol·dm^−3
−8.39	3.435 ± 0.353 × 10^−9 mol·dm^−3	10.5	4.185 ± 0.616 × 10^−9 mol·dm^−3	−12.14	3.295 ± 0.304 × 10^−9 mol·dm^−3	−4.7	3.574 ± 0.531 × 10^−9 mol·dm^−3	2.2	3.832 ± 0.330 × 10^−9 mol·dm^−3	9.09	0.214 ± 0.020 × 10^−9 mol·dm^−3	4.54	0.205 ± 0.027 × 10^−9 mol·dm^−3	5.68	0.208 ± 0.022 × 10^−9 mol·dm^−3	−5.68	0.185 ± 0.025 × 10^−9 mol·dm^−3	12.5	0.221 ± 0.335 × 10^−9 mol·dm^−3	CCC(=O)O[C@]1(C(=O)CO)[C@@H](C)C[C@H]2[C@@H]3CCC4=CC(=O)C=C[C@]4(C)[C@@]3(F)[C@@H](O)C[C@@]21C [B17P, betamethasone 17-monopropionate]	AUC0–∞ ([1]; Reference formulation): 281.7 ± 91.50 × 10^−9 mol·dm^−3·h^−1; Tmax ([1]; Reference formulation): 17.74 ± 13.04 h; T½ (half-life of elimination) ([1]; Reference formulation): 106.6 ± 35.93 h; AUC0–∞ ([1]; Test formulation): 305.4 ± 108.1 × 10^−9 mol·dm^−3·h^−1; Tmax ([1]; Test formulation): 19.83 ± 12.27 h; T½ (half-life of elimination) ([1]; Test formulation): 101.3 ± 39.43 h; AUC0–t ([1]; Test formulation): 259.2 ± 89.1 × 10^−9 mol·dm^−3·h^−1; elimination half-life time [3]: 80.8 h; Short-term Dev. (%) ([2]; middle QC): 2.08%; Short-term MCM ± SD ([2]; middle QC): 1.196 ± 0.112 × 10^−9 mol·dm^−3; Long-term Dev. (%) ([2]; middle QC): 5.91%; Long-term MCM ± SD ([2]; middle QC): 1.241 ± 0.129 × 10^−9 mol·dm^−3; The autosampler Dev. (24h, %) ([2]; middle QC): 7.80%; The autosampler MCM ± SD (24h) ([2]; middle QC): 1.266 ± 0.094 × 10^−9 mol·dm^−3; The autosampler Dev. (48h, %) ([2]; middle QC): −5.02%; The autosampler MCM ± SD (48h) ([2]; middle QC): 1.114 ± 0.129 × 10^−9 mol·dm^−3; Freeze–thaw Dev. (%) ([2]; middle QC): 6.62%; Freeze–thaw MCM ± SD ([2]; middle QC): 1.250 ± 0.112 × 10^−9 mol·dm^−3

Structure (SMILES)	Short-term Dev. (%) ([2]; high QC)	Short-term MCM ± SD ([2]; high QC)	Long-term Dev. (%) ([2]; high QC)	Long-term MCM ± SD ([2]; high QC)	The autosampler Dev. (24h, %) ([2]; high QC) [%]	The autosampler MCM ± SD (24h) ([2]; high QC)	The autosampler Dev. (48h, %) ([2]; high QC) [%]	The autosampler MCM ± SD (48h) ([2]; high QC)	Freeze–thaw Dev. (%) ([2]; high QC)	Freeze–thaw MCM ± SD ([2]; high QC)	Short-term Dev. (%) ([2]; low QC)	Short-term MCM ± SD ([2]; low QC)	Long-term Dev. (%) ([2]; low QC)	Long-term MCM ± SD ([2]; low QC)	The autosampler Dev. (24h, %) ([2]; low QC) [%]	The autosampler MCM ± SD (24h) ([2]; low QC)	The autosampler Dev. (48h, %) ([2]; low QC) [%]	The autosampler MCM ± SD (48h) ([2]; low QC)	Freeze–thaw Dev. (%) ([2]; low QC)	Freeze–thaw MCM ± SD ([2]; low QC)	further results
C[C@H]1C[C@H]2[C@@H]3CCC4=CC(=O)C=C[C@]4(C)[C@@]3(F)[C@@H](O)C[C@]2(C)[C@@]1(O)C(=O)COP(=O)([O-])[O-].[Na+].[Na+] [BSP, betamethasone sodium phosphate]	−3.78	310.9 ± 14.43 × 10^−9 mol·dm^−3	−1.02	320.0 ± 10.35 × 10^−9 mol·dm^−3	−2.94	313.6 ± 35.39 × 10^−9 mol·dm^−3	11.19	359.2 ± 22.46 × 10^−9 mol·dm^−3	−2.50	315.1 ± 4.665 × 10^−9 mol·dm^−3	−1.19	4.988 ± 0.250 × 10^−9 mol·dm^−3	−1.07	4.994 ± 0.560 × 10^−9 mol·dm^−3	4.03	5.252 ± 0.696 × 10^−9 mol·dm^−3	10.63	5.585 ± 0.616 × 10^−9 mol·dm^−3	−2.84	4.905 ± 0.357 × 10^−9 mol·dm^−3	Short-term Dev. (%) ([2]; middle QC): −2.55%; Short-term MCM ± SD ([2]; middle QC): 39.36 ± 5.767 × 10^−9 mol·dm^−3; Long-term Dev. (%) ([2]; middle QC): −1.06%; Long-term MCM ± SD ([2]; middle QC): 39.94 ± 5.576 × 10^−9 mol·dm^−3; The autosampler Dev. (24h, %) ([2]; middle QC): 1.08%; The autosampler MCM ± SD (24h) ([2]; middle QC): 40.83 ± 5.209 × 10^−9 mol·dm^−3; The autosampler Dev. (48h, %) ([2]; middle QC): 9.88%; The autosampler MCM ± SD (48h) ([2]; middle QC): 44.38 ± 5.581 × 10^−9 mol·dm^−3; Freeze–thaw Dev. (%) ([2]; middle QC): −2.67%; Freeze–thaw MCM ± SD ([2]; middle QC): 39.30 ± 5.785 × 10^−9 mol·dm^−3; stability in human blank plasma ([2]; without stabilizer (sodium cacodylate, potassium fluoride)): labile

From paper PMC5042352 (Analytical methods : advancing methods and applications, 2016)
